Measurements published in ChEMBL document CHEMBL3400136, “Design and synthesis of new potassium channel activators derived from the ring opening of diazoxide: study of their vasodilatory effect, stimulation of elastin synthesis and inhibitory effect on insulin release” (Bioorg Med Chem, 2015).
Active and inactive are the calls of the source. The calls are words filed in the database; no cut-off is given here.

Key:
Thoracic aorta [1] = assay: Vasorelaxant activity in Wistar rat endothelium thoracic aortic ring assessed as inhibition of 30 mM KCl-induced contraction; assay type: functional, tissue-based
Outline: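 Rings from adult Wistar rat thoracic aorta, with or without endothelium, under 1.5 g tension in oxygenated physiological solution at 37 °C, pH 7.36. Contraction by 30 mM KCl after 60 min equilibration, then cumulative drug to maximal relaxation. EC50 = concentration giving 50% relaxation of KCl contraction; mean ± sem.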

[2] = Dissociation constant, pKa of the compound by UV-Visible spctrophotometry; assay type: physicochemical
Outline: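 UV–visible spectra recorded at ambient temperature in borate and phosphate buffers from pH 3 to 10, using neutral and ionic species references in 0.1 N HCl and 0.1 N NaOH. Exact pH measured for each spectrum. pKa calculated by the Albert–Serjeant formula.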

Thoracic aorta [3] = assay: Vasorelaxant activity in Wistar rat thoracic aortic ring assessed as inhibition of 80 mM KCl-induced contraction; assay type: functional, tissue-based
Outline: (§1)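 Thoracic aorta rings (2–3 mm) from adult Wistar rats, held at 1.5 g tension in Krebs-type solution pH 7.36, 37 °C, O2/CO2 95:5. After 60 min equilibration, contracted with 30 or 80 mM KCl, some with 10 µM glibenclamide. Cumulative drug additions to maximal relaxation; isometric tension by force transducer. Relaxation as % of KCl contraction; EC50 from concentration-response curves; mean ± sem, n experiments.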

Rattus norvegicus [4] = species on record: Rattus norvegicus; assay: Activation of ATP-sensitive potassium channel in Wistar rat pancreatic islets assessed as inhibition of 16.7 mM of glucose-induced insulin secretion by measuring residual insulin secretion at 50 uM after 90 mins relative to control
Outline: (§2)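 Islets from adult fed Wistar rats, groups of 10. Preincubated 30 min at 37 °C in bicarbonate salt medium with 2.8 mM glucose and 0.5% dialysed albumin, gassed O2/CO2 95:5. Then 90 min at 37 °C in same medium with 16.7 mM glucose plus drug. Insulin by radioimmunoassay against rat insulin standard, expressed as % of drug-free 16.7 mM glucose control.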

Rattus norvegicus [5] = species on record: Rattus norvegicus; assay: Activation of ATP-sensitive potassium channel in Wistar rat pancreatic islets assessed as inhibition of 16.7 mM of glucose-induced insulin secretion by measuring residual insulin secretion at 10 uM after 90 mins relative to control; outline: as §2
Rattus norvegicus [6] = assay: Hyperglycemic effect in Wistar albino rat assessed as effect on blood glucose at 50 mg/kg, po; assay type: functional, organism-based; parameters: dose 50 mg/kg
Outline: (§3)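 Adult fed Wistar albino rats, conscious, free access to water and standard pellet diet, held in a small cabinet from 60 min before sampling. Single oral dose in DMSO (0.2 mL) at time zero; controls got DMSO alone. Tail blood drop at 0, 1, 2, 3 and 4 h, glucose by reagent strip and glucometer. Mean ± sem, n = 3 rats.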

Homo sapiens [7] = species on record: Homo sapiens; assay: Activation of ATP-sensitive potassium channel in vascular smooth muscle cells (unknown origin) assessed as increase in elastin production at 50 uM after 48 hrs by ELISA
Outline: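 Primary aortic smooth muscle cells were serum-starved overnight in 1% FCS-DMEM, seeded at 25,000 cells/well and left to adhere overnight. They were then exposed for 48 h in 1% FCS-DMEM to compound in DMSO (final DMSO <1%). Cells were fixed in 4% paraformaldehyde, blocked with 2% BSA, then labelled with anti-elastin antibody (1:1000) and HRP secondary (1:50,000). The reaction was stopped with sulfuric acid and absorbance read. Negative control was DMSO; positive control was 1 mM minoxidil.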

Thoracic aorta [8] = assay: Vasorelaxant activity in Wistar rat thoracic aortic ring assessed as inhibition of KCl-induced contraction in presence of glibenclamide; assay type: functional, tissue-based; outline: as §1
Thoracic aorta [9] = assay: Vasorelaxant activity in Wistar rat thoracic aortic ring assessed as inhibition of 30 mM KCl-induced contraction; assay type: functional, tissue-based; outline: as §1
Homo sapiens [10] = species on record: Homo sapiens; assay: Activation of ATP-sensitive potassium channel in vascular smooth muscle cells (unknown origin) assessed as increase in elastin production at 10 to 20 uM after 48 hrs by ELISA
Outline: (§4)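 Primary aortic smooth muscle cells serum-starved overnight in 1% FCS-DMEM, seeded 25,000 cells/well and adhered overnight. Compounds in DMSO (final <1%) for 48 h, some wells with 10 µM glibenclamide throughout. Controls were DMSO alone, 1 mM minoxidil in water, or diazoxide. Cells fixed in 4% paraformaldehyde, extracellular elastin by anti-elastin ELISA with HRP secondary, read by absorbance. n = 3–4 from different cultures; ANOVA.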

Homo sapiens [11] = species on record: Homo sapiens; assay: Activation of ATP-sensitive potassium channel in vascular smooth muscle cells (unknown origin) assessed as increase in elastin production at 10 to 100 uM after 48 hrs by ELISA; outline: as §4
Homo sapiens [12] = species on record: Homo sapiens; assay: Activation of ATP-sensitive potassium channel in vascular smooth muscle cells (unknown origin) assessed as increase in elastin production after 48 hrs by ELISA; outline: as §4
Homo sapiens [13] = species on record: Homo sapiens; assay: Activation of ATP-sensitive potassium channel in vascular smooth muscle cells (unknown origin) assessed as increase in elastin production at 100 uM after 48 hrs by ELISA; outline: as §4
Homo sapiens [14] = species on record: Homo sapiens; assay: Activation of ATP-sensitive potassium channel in vascular smooth muscle cells (unknown origin) assessed as increase in elastin production at 10 to 100 uM after 48 hrs by ELISA in presence of glibenclamide; outline: as §4
Homo sapiens [15] = species on record: Homo sapiens; assay: Activation of ATP-sensitive potassium channel in vascular smooth muscle cells (unknown origin) assessed as increase in elastin production at 100 uM after 48 hrs by ELISA
Rattus norvegicus [16] = assay: Activation of ATP-sensitive potassium channel in Wistar albino rat assessed as effect on blood glucose at 50 mg/kg, po; assay type: functional, organism-based; parameters: dose 50 mg/kg; outline: as §3
Rattus norvegicus [17] = species on record: Rattus norvegicus; assay: Activation of ATP-sensitive potassium channel in Wistar rat thoracic aortic ring assessed as rightward shift; assay type: tissue-based; conditions: Aorta; outline: as §1
Rattus norvegicus [18] = assay: Hypoglycemic effect in Wistar albino rat assessed as effect on blood glucose at 0.25 mg/kg, po; assay type: functional, organism-based; parameters: dose 0.25 mg/kg; outline: as §3

`COc1ccc(Cl)cc1S(=O)(=O)NC(=S)NC(C)C` showed an EC50 (Thoracic aorta [1]) of over 300 µM and a pKa [2] of 5.74.

For `CC1=Nc2ccc(Cl)cc2S(=O)(=O)N1` [DIAZOXIDE], the EC50 (Thoracic aorta [3]) was over 300 µM, the Activity (Rattus norvegicus [4]) was 28.8% and the Activity (Rattus norvegicus [5]) was 70%. The Activity (Rattus norvegicus [6]) was “Active” and the Activity (Homo sapiens [7]) was 67%.

`COc1ccccc1C(=O)NC(=O)NC1CCCCC1` gave an EC50 (Thoracic aorta [1]) of 35.9 µM.

Molecule `COc1ccc(Cl)cc1S(=O)(=O)NC(=O)Nc1ccc(F)cc1` has an EC50 (Thoracic aorta [1]) of over 300 µM.

`COc1ccc(Cl)cc1S(=O)(=O)NC(=O)NC(C)C` gave an EC50 (Thoracic aorta [1]) of over 300 µM and a pKa [2] of 5.65.

In the case of `CCC(C)NC(=S)NC(=O)c1ccccc1OC` (stereo not given), the EC50 (Thoracic aorta [1]) is reported as 36.6 µM.

`CCNC(=O)NC(=O)c1ccccc1OC` showed an EC50 (Thoracic aorta [1]) of over 100 µM.

With `CCOc1ccc(Cl)cc1S(=O)(=O)NC(=S)Nc1ccc(F)cc1` the EC50 (Thoracic aorta [1]) was over 300 µM.

Work on `COc1ccccc1C(=O)NC(=S)NCc1ccccc1` yielded an EC50 (Thoracic aorta [1]) of 47.2 µM.

For `COc1ccc(F)cc1S(=O)(=O)NC(=S)NC(C)C`, the EC50 (Thoracic aorta [1]) was over 300 µM.

`CCOc1ccc(Cl)cc1S(=O)(=O)NC(=S)NCc1ccccc1` gave an EC50 (Thoracic aorta [1]) of over 300 µM.

`CCNC(=O)NC(=O)c1ccccc1OCc1ccccc1` gave an EC50 (Thoracic aorta [1]) of 16.7 µM, an EC50 (Thoracic aorta [8]) of 38 µM and an EC50 (Thoracic aorta [3]) of 36.6 µM. The EC50 (Thoracic aorta [9]) was 17.2 µM, the Activity (Rattus norvegicus [4]) was 113% and the Activity (Rattus norvegicus [5]) was 110%. The Activity (Homo sapiens [10]) was “inactive”.

`COc1ccc(Cl)cc1S(=O)(=O)NC(=S)NCc1ccccc1` showed an EC50 (Thoracic aorta [1]) of over 300 µM.

For `CCCOc1ccccc1C(=O)NC(=S)NCc1ccccc1`, the EC50 (Thoracic aorta [1]) was 71.1 µM.

With `COc1ccc(Cl)cc1S(=O)(=O)NC(=O)Nc1ccccc1` the EC50 (Thoracic aorta [1]) was over 300 µM and the pKa [2] was 4.5.

With `COc1ccccc1C(=O)NC(=O)NC(C)C` the EC50 (Thoracic aorta [1]) was 91.4 µM.

In the case of `O=C(NCc1ccccc1)NC(=O)c1ccccc1OCc1ccccc1`, the EC50 (Thoracic aorta [1]) is reported as 21.1 µM.

With `COc1ccccc1C(=O)NC(=S)Nc1ccccc1` the EC50 (Thoracic aorta [1]) was 34.5 µM.

`O=C(NC(=O)c1ccccc1OCc1ccccc1)NC1CCCCC1` showed an EC50 (Thoracic aorta [1]) of 33.8 µM.

`O=C(NC(=S)NCc1ccccc1)c1ccccc1OCc1ccccc1` showed an EC50 (Thoracic aorta [1]) of over 100 µM.

For `CCCOc1ccccc1C(=O)NC(=O)Nc1ccccc1`, the EC50 (Thoracic aorta [1]) was 59.6 µM.

For `CCNC(=S)NC(=O)c1ccccc1OC`, the EC50 (Thoracic aorta [1]) was 15.2 µM, the EC50 (Thoracic aorta [8]) was 28.2 µM and the EC50 (Thoracic aorta [3]) was 57.1 µM. The EC50 (Thoracic aorta [9]) was 17.4 µM, the Activity (Rattus norvegicus [4]) was 99.6% and the Activity (Rattus norvegicus [5]) was 94.1%. The Activity (Homo sapiens [11]) was “inactive”.

Work on `COc1ccccc1C(=O)NC(=O)Nc1ccccc1` yielded an EC50 (Thoracic aorta [1]) of 26.7 µM.

Work on `CCCCCNC(=O)NC(=O)c1ccccc1OCc1ccccc1` yielded an EC50 (Thoracic aorta [1]) of 17.3 µM.

With `CCNC(=S)NS(=O)(=O)c1cc(Cl)ccc1OC` the EC50 (Thoracic aorta [1]) was over 300 µM.

Work on `CCOc1ccc(Cl)cc1S(=O)(=O)NC(=O)Nc1ccccc1` yielded an EC50 (Thoracic aorta [1]) of over 300 µM.

Molecule `COc1ccc(F)cc1S(=O)(=O)NC(=O)NC(C)C` has an EC50 (Thoracic aorta [1]) of over 300 µM and a pKa [2] of 5.52.

With `CCOc1ccc(Cl)cc1S(=O)(=O)NC(=O)NC(C)C` the EC50 (Thoracic aorta [1]) was over 300 µM.

With `CC(C)NC(=O)NC(=O)c1ccccc1OCc1ccccc1` the EC50 (Thoracic aorta [1]) was 26.8 µM.

Work on `COc1ccccc1C(=O)NC(=S)NC(C)C` yielded an EC50 (Thoracic aorta [1]) of 18.6 µM, an EC50 (Thoracic aorta [8]) of 28.1 µM and an EC50 (Thoracic aorta [3]) of 38.1 µM. It also gave an EC50 (Thoracic aorta [9]) of 15.7 µM, an Activity (Rattus norvegicus [4]) of 105% and an Activity (Rattus norvegicus [5]) of 90.9%. The Activity (Homo sapiens [12]) was “Dose-dependent effect”, the Activity (Homo sapiens [13]) was 30% and the Activity (Homo sapiens [14]) was “inactive”. For the same molecule, the Activity (Homo sapiens [15]) was 30%.

For `CCOc1ccc(Cl)cc1S(=O)(=O)NC(=O)NC1CCCCC1`, the EC50 (Thoracic aorta [1]) was over 300 µM.

For `CCCOc1ccccc1C(=O)NC(=O)NC1CCCCC1`, the EC50 (Thoracic aorta [1]) was 58.2 µM.

Work on `CCCOc1ccccc1C(=O)NC(=S)Nc1ccccc1` yielded an EC50 (Thoracic aorta [1]) of 16.5 µM, an EC50 (Thoracic aorta [8]) of 64.9 µM and an EC50 (Thoracic aorta [3]) of 121 µM. For the same molecule, the EC50 (Thoracic aorta [9]) was 12 µM, the Activity (Rattus norvegicus [4]) was 44.9% and the Activity (Rattus norvegicus [5]) was 83.8%. The Activity (Rattus norvegicus [16]) was “inactive”.

For `CCC(C)NC(=O)NC(=O)c1ccccc1OCc1ccccc1` (stereo not given), the EC50 (Thoracic aorta [1]) was 12.2 µM, the EC50 (Thoracic aorta [8]) was 20.2 µM and the EC50 (Thoracic aorta [3]) was 45.6 µM. For the same molecule, the Activity (Rattus norvegicus [17]) was “Dose-dependent effect”, the EC50 (Thoracic aorta [9]) was 15.3 µM and the Activity (Rattus norvegicus [4]) was 21.4%. For the same molecule, the Activity (Rattus norvegicus [5]) was 90.1%, the Activity (Rattus norvegicus [16]) was “inactive” and the Activity (Homo sapiens [12]) was “Dose-dependent effect”. The Activity (Homo sapiens [13]) was 30%, the Activity (Homo sapiens [14]) was “inactive” and the Activity (Homo sapiens [15]) was 30%.

In the case of `CCOc1ccc(Cl)cc1S(=O)(=O)NC(=S)NC(C)C`, the EC50 (Thoracic aorta [1]) is reported as over 300 µM.

`CCC(C)NC(=O)NC(=O)c1ccccc1OC` (stereo not given) gave an EC50 (Thoracic aorta [1]) of 31.8 µM.

For `COc1ccc(Cl)cc1C(=O)NCCc1ccc(S(=O)(=O)NC(=O)NC2CCCCC2)cc1`, the Activity (Rattus norvegicus [18]) was “Active”.

`COc1ccc(Cl)cc1S(=O)(=O)NC(=O)NC1CCCCC1` gave an EC50 (Thoracic aorta [1]) of over 300 µM and a pKa [2] of 5.46.
